In brackets after ≈: the same amount, converted by molar mass.
Tests used:
Staphylococcus aureus [1] = test: Antibacterial activity against Staphylococcus aureus measured after 8 serial passages; assay type: functional
Streptococcus pyogenes = test: Antibacterial activity against Streptococcus pyogenes isolate 556; assay type: functional
[2] = Tmax in male rat at 45 mg/kg, po; assay type: ADME, organism-based; parameters: dose 45 mg/kg, route oral; details: in vivo
Summary of the method: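 Male and female rats received single oral doses of 5, 15 or 45 mg/kg, with 5 mg/kg iv as a reference arm. Tmax was read from the plasma concentration–time profile for each gender.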

Staphylococcus aureus [3] = test: Antibacterial activity against methicillin-sensitive Staphylococcus aureus isolate 15 in po dosed mouse systemic infection model; assay type: functional; details: isolate 15, po
[4] = molecular target: T1, Amine oxidase [flavin-containing] A (Homo sapiens, UniProt P21397); test: Inhibition of MAO-A (unknown origin) using tyramine as substrate after 30 to 60 mins by fluorescence plate reader analysis
T1 sequence (P21397 whole entry): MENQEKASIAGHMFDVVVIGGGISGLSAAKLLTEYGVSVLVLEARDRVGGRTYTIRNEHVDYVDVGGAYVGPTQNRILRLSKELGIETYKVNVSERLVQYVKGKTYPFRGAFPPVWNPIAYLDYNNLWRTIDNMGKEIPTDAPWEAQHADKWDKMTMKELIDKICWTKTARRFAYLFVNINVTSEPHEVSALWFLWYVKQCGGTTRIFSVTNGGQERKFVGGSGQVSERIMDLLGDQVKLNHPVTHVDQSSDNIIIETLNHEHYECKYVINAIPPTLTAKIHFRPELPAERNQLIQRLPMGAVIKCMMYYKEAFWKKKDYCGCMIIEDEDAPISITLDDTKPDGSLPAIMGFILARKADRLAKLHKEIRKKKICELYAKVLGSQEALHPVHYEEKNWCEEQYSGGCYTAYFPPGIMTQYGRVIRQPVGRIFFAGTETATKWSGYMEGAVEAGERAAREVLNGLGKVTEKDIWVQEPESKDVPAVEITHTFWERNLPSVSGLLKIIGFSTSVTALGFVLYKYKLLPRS

[5] = Cmax in human at 600 mg, po administered as single dose with meal measured on day 1; assay type: ADME, organism-based; parameters: dose 600 mg, route oral; details: in vivo
Summary of the method: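 Randomized, double-blind, placebo-controlled multiple-dose study in 32 healthy subjects, half male and half female. Each dose was taken with a meal, at 600 or 800 mg, 28 doses over 15 days. A single dose on days 1 and 15 gave full PK; BID (Q12h) dosing ran on days 2–14.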

[6] = Half life in female rat at 45 mg/kg, po; assay type: ADME, organism-based; parameters: dose 45 mg/kg, route oral; details: in vivo
Mus musculus = test: Dose normalized Cmax in po dosed mouse; assay type: ADME, organism-based; details: in vivo
Rattus norvegicus [7] = test: Toxicity in female rat assessed as effect on WBC count at 200 to 300 mg/kg/day, po bid administered for 4 weeks (reference value: 3.66 x 10^9/L); assay type: organism-based; parameters: route oral; details: in vivo, 672 h
Streptococcus pneumoniae [8] = test: Bactericidal activity against penicillin-resistant Streptococcus pneumoniae; assay type: functional
[9] = tested on: Staphylococcus haemolyticus; test: Antibacterial activity against Staphylococcus haemolyticus; assay type: functional
[10] = Myelosuppression activity against human CD34-positive blood stem/progenitor cells assessed as growth inhibition after 9 to 10 days by CellTiter-Glo luminescent assay
Enterococcus faecalis = test: Antibacterial activity against vancomycin-sensitive/high-level gentamycin-resistant Enterococcus faecalis isolate HH22; assay type: functional; details: EnGen0297
[11] = AUC (0 to infinity) in fasted human at 900 mg, po administered as single dose; assay type: ADME, organism-based; parameters: dose 900 mg, route oral, time infinity; details: plasma
Summary of the method: (§1)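 Single-dose, three-period Latin-square crossover in 12 healthy volunteers (6 of each gender). Each received single oral 300, 600 and 900 mg doses under fasting conditions, with a 1-week washout between doses. PK parameters, including AUC0−inf, came from a noncompartmental model.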

Rattus norvegicus [12] = test: Toxicity in rat assessed as mortality at 20 to 300 mg/kg, po bid administered for 4 weeks measured on day 1 to day 28; assay type: organism-based; parameters: dose 20-300 mg/kg, route oral; details: in vivo, 672 h
Summary of the method: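 Rats, 10 per gender per group, given drug orally twice daily at 20, 100 and 200/300 mg/kg/day for 4 weeks, then a 4-week recovery period. The top dose of 200 mg/kg/day was raised to 300 mg/kg/day on day 15. The comparator was dosed the same way at 100 and 200 mg/kg/day. Monitoring covered mortality, body weight, hematology and bone marrow, with blood taken for TK on days 1, 14 and 28.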

Staphylococcus aureus [13] = test: Antibacterial activity against methicillin-resistant Staphylococcus aureus isolate 0605; assay type: functional
[14] = Cmax in human at 900 mg, po administered as single dose at 30 mins post fat meal; assay type: ADME, organism-based; parameters: dose 900 mg, route oral; details: in vivo
Summary of the method: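 Crossover study in 12 subjects (six of each sex). Each got a single oral 900 mg dose either fasted or 30 min after a fat-containing meal.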

[15] = AUC (0 to 24 hrs) in female rat at 200 mg/kg/day, po bid administered for 4 weeks; assay type: ADME, organism-based; parameters: dose 200 mg/kg/day, time < 24 hr, route oral; details: plasma
Summary of the method: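 Repeat-dose toxicity study in rats (10/gender/group) dosed orally twice daily for 4 weeks, then a 4-week recovery period; the top dose was raised from 200 to 300 mg/kg/day on day 15. Blood was taken on days 1, 14 and 28 for toxicokinetics, and AUC0−24 was reported for females.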

Staphylococcus aureus [16] = test: Antibacterial activity against methicillin-resistant Staphylococcus aureus isolate 0605 in po dosed mouse thigh infection model; assay type: functional, organism-based; details: Thigh muscle
[17] = Cmax in fasted human at 900 mg, po administered as single dose; assay type: ADME, organism-based; parameters: dose 900 mg, route oral; details: in vivo
Summary of the method: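 Healthy volunteers (12; six of each sex) in a three-period Latin-square crossover. Each received single oral doses of 300, 600 and 900 mg under fasting conditions, with a 1-week washout between doses. Parameters from a noncompartmental model.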

[18] = AUC (0 to infinity) in fasted human at 300 mg, po administered as single dose; assay type: ADME, organism-based; parameters: dose 300 mg, route oral, time infinity; details: plasma; summary of the method: as §1
[19] = Tmax in fasted human at 300 mg, po administered as single dose; assay type: ADME, organism-based; details: in vivo
Summary of the method: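 Randomized single-dose, three-period Latin-square crossover in 12 healthy volunteers (six per gender), fasting. Single oral doses of 300, 600 and 900 mg were separated by a 1-week washout. PK parameters were derived by noncompartmental analysis.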

Staphylococcus aureus [20] = test: Antibacterial activity against methicillin-sensitive Staphylococcus aureus; assay type: functional
Rattus norvegicus [21] = test: Toxicity in female rat assessed as effect on platelet count at 100 mg/kg/day, po bid administered for 4 weeks (reference value: 654.6 x 10^9/L); assay type: organism-based; parameters: route oral; details: in vivo, 672 h
Staphylococcus aureus [22] = test: Antibacterial activity against Staphylococcus aureus measured after 7 serial passages; assay type: functional
[23] = Cmax in female rat at 15 mg/kg, po; assay type: ADME, organism-based; parameters: dose 15 mg/kg, route oral; details: in vivo
Rattus norvegicus [24] = test: Toxicity in female rat assessed as effect on hemoglobin level at 100 mg/kg/day, po bid administered for 4 weeks (reference value: 141.8 g/L); assay type: organism-based; parameters: route oral; details: in vivo, 672 h
Rattus norvegicus [25] = test: Dose normalized AUC (0 to t) in po dosed rat; assay type: ADME, organism-based; details: in vivo
Streptococcus pneumoniae [26] = test: Antibacterial activity against penicillin intermediate-sensitive Streptococcus pneumoniae ATCC 49619 clinical isolate; assay type: functional
[27] = Oral bioavailability in mouse; assay type: ADME, organism-based; details: in vivo
Rattus norvegicus [28] = test: Toxicity in female rat assessed as effect on platelet count at 200 to 300 mg/kg/day, po bid administered for 4 weeks (reference value: 654.6 x 10^9/L); assay type: organism-based; parameters: route oral; details: in vivo, 672 h
[29] = Half life in male rat at 5 mg/kg, iv; assay type: ADME, organism-based; parameters: dose 5 mg/kg, route intravenous; details: in vivo

O=C1C=CN(c2c(F)cc(N3C[C@H](CNc4ccon4)OC3=O)c(F)c2F)CC1 [CONTEZOLID]
MIC (Staphylococcus aureus [1]): 2 µg/mL (≈ 4.9 µM) | MIC (Streptococcus pyogenes): 1 µg/mL (≈ 2.45 µM) | Tmax [2]: 1 h | ED50 (Staphylococcus aureus [3]): 5.7 mg/kg | IC50 [4]: 103 µM | Cmax [5]: 20300 ng/mL | half-life [6]: 1.87 h | Cmax/dose (Mus musculus): 524 ng/mL/(mg/kg) | Activity (Rattus norvegicus [7]): 2.72 ×10⁹ /L | MIC50 (Streptococcus pneumoniae [8]): 0.5 µg/mL (≈ 1.22 µM) | MIC90 (Streptococcus pneumoniae [8]): 0.5 µg/mL (≈ 1.22 µM) | MIC50 [9]: 0.5 µg/mL (≈ 1.22 µM) | MIC90 [9]: 0.5 µg/mL (≈ 1.22 µM) | IC50 [10]: 15.7 µg/mL (≈ 38.4 µM) | MIC (Enterococcus faecalis): 2 µg/mL (≈ 4.9 µM) | AUC(0-inf) [11]: 59200 ng·h/mL | Activity (Rattus norvegicus [12]): Non-toxic | MIC (Staphylococcus aureus [13]): 2 µg/mL (≈ 4.9 µM) | Cmax [14]: 42300 ng/mL | AUC at 24 h [15]: 626000 ng·h/mL | Activity (Staphylococcus aureus [16]): Dose-dependent effect | Cmax [17]: 15200 ng/mL | AUC(0-inf) [18]: 29200 ng·h/mL | Tmax [19]: 1.25 h | MIC (Staphylococcus aureus [20]): 0.5 µg/mL (≈ 1.22 µM) | MIC50 (Staphylococcus aureus [20]): 0.5 µg/mL (≈ 1.22 µM) | MIC90 (Staphylococcus aureus [20]): 0.5 µg/mL (≈ 1.22 µM) | Activity (Rattus norvegicus [21]): 636.2 ×10⁹ /L | MIC (Staphylococcus aureus [22]): 2 µg/mL (≈ 4.9 µM) | Cmax [23]: 17200 ng/mL | Activity (Rattus norvegicus [24]): 134.8 g/L | AUCt/dose (Rattus norvegicus [25]): 3703 ng·h/mL/mg/kg | MIC (Streptococcus pneumoniae [26]): 1 µg/mL (≈ 2.45 µM) | bioavailability [27]: 69% | Activity (Rattus norvegicus [28]): 464.2 ×10⁹ /L | half-life [29]: 0.99 h
